Here are results for 1 molecule from ChEMBL document CHEMBL4765386, “Discovery of tertiary amide derivatives incorporating benzothiazole moiety as anti-gastric cancer agents in vitro via inhibiting tubulin polymerization and activating the Hippo signaling pathway” (Eur J Med Chem, 2020).

The test system of experiment [1] is MGC-803. Nature of the experiment: Antiproliferative activity against human MGC-803 cells assessed as reduction in cell viability incubated for 48 hrs by MTT assay. It is filed as functional, cell-based. The conditions noted are these: MGC-803, 48 h. Put shortly:
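MTT assay. Compound added 24 h after seeding and left for 48 h. MTT was then added for 4 h at 37 °C, formazan dissolved in DMSO and absorbance read at 490 nm. IC50 calculated from three independent experiments.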
A general note: Formazan colour is commonly taken as a measure of viable cells.

The next experiment has as its system PC-3. As to the kind of experiment: Antiproliferative activity against human PC-3 cells assessed as reduction in cell viability incubated for 48 hrs by MTT assay. It is filed as functional, cell-based. The conditions noted are these: PC-3, 48 h. Put shortly:
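MTT assay. 5,000 cells per well in RPMI-1640 with 10% FBS and penicillin/streptomycin at 37 °C, 5% CO2. Compound added 24 h after seeding and left for 48 h. MTT was then added for 4 h at 37 °C, formazan dissolved in DMSO and absorbance read at 490 nm. IC50 calculated from three independent experiments.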

Experiment [2] deals with MGC-803. As to the kind of experiment: Antiproliferative activity against human MGC-803 cells assessed as reduction in cell viability at 60 nmol/L incubated for 48 hrs by MTT assay relative to control. Format: functional. The method, boiled down:
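MTT viability in gastric cell lines grown in RPMI-1640 with 10% FBS at 37 °C, 5% CO2. Compound at 20, 40 and 60 nM for 48 h, starting 24 h after seeding 5,000 cells per well. MTT for 4 h, formazan dissolved in DMSO, absorbance at 490 nm. Inhibition expressed relative to control.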

Experiment [3] is described as follows: Inhibition of pig brain tubulin polymerization in presence of GTP by spectrophotometric method. The arrangement: species or system Sus scrofa. Put shortly:
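Tubulin purified from pig brain by three temperature-dependent assembly/disassembly cycles in PIPES pH 6.5 (100 mM), 1.0 mM MgSO4, 2.0 mM EGTA, 1.0 mM GTP, 1.0 mM 2-mercaptoethanol, then phosphocellulose chromatography. Protein mixed with compound in PEM buffer with 1 mM GTP and 5% glycerol.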

In experiment [4] the test system is MGC-803. As to the kind of experiment: Inhibition of tubulin polymerization in human MGC-803 cells assessed as decrease in filamentous structure at 20 to 60 nmol/L by DAPI staining based microscopic analysis. Format: cell-based. The conditions noted are these: dose 20-60 nmol/L. Put shortly:
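Cells cultured in RPMI-1640 with 10% FBS at 37 °C, 5% CO2, treated 48 h with 20, 40 and 60 nM; stained for β-tubulin (green) and nuclei (blue) and examined by microscopy.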

Experiment [5] has as its system MGC-803. Nature of the experiment: Inhibition of colony formation in human MGC-803 cells at 20 to 60 nM incubated for 7 days by crystal violet staining based assay. Particulars: dose 20-60 nM, time 7.0 day. It is filed as functional, cell-based. The method, boiled down:
(§1)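 Cells maintained in RPMI-1640 with 10% FBS at 37 °C, 5% CO2; incubated with 20, 40 and 60 nM for 7 days before colony counting.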

Experiment [6] relates to MGC-803. Nature of the experiment: Induction of cell cycle arrest in human MGC-803 cells assessed as downregulation of CDK1 at 20 to 60 nM incubated for 48 hrs by Western blot analysis. Format: functional, cell-based. Particulars: dose 20-60 nM. Put shortly:
(§2)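 Cells grown in RPMI-1640 with 10% FBS, penicillin/streptomycin at 37 °C, 5% CO2. Exposure to 20, 40 or 60 nM for 48 h alongside DMSO control. Lysates denatured, resolved by SDS-PAGE, transferred to PVDF, blocked, then probed with primary and secondary antibodies.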
(Immunoblotting shows a protein as a band on a membrane.)

For experiment [7], the system named is SGC-7901. Nature of the experiment: Inhibition of colony formation in human SGC-7901 cells at 20 to 60 nM incubated for 7 days by crystal violet staining based assay. It is filed as functional, cell-based. The conditions noted are these: dose 20-60 nM, time 7.0 day. The method, boiled down: as §1
The test system of experiment [8] is SGC-7901. As to the kind of experiment: Induction of cell cycle arrest in human SGC-7901 cells assessed as downregulation of Cyclin B1 at 20 to 60 nM incubated for 48 hrs by Western blot analysis. Format: functional, cell-based. The conditions noted are these: dose 20-60 nM. The method, boiled down:
as §2

For experiment [9], the system named is SGC-7901. Nature of the experiment: Induction of cell cycle arrest in human SGC-7901 cells assessed as downregulation of CDK1 at 20 to 60 nM incubated for 48 hrs by Western blot analysis. Format: functional, cell-based. Particulars: dose 20-60 nM. Put shortly:
as §2

The test system of experiment [10] is MGC-803. As to the kind of experiment: Induction of apoptosis in human MGC-803 cells assessed as upregulation of Noxa at 20 to 60 nM incubated for 48 hrs by Western blot analysis. Particulars: dose 20-60 nM. Format: functional, cell-based. The method, boiled down: (§3)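 Western blot on MGC-803 and SGC-7901 cells given 20, 40 and 60 nM compound or DMSO for 48 h. Denatured lysates were run on SDS-PAGE and transferred to PVDF, then probed with primary and secondary antibodies to detect apoptosis-related proteins.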

Experiment [11] relates to MGC-803. Nature of the experiment: Induction of apoptosis in human MGC-803 cells assessed as downregulation of XIAP at 20 to 60 nM incubated for 48 hrs by Western blot analysis. Format: functional, cell-based. Particulars: dose 20-60 nM. Put shortly: as §3
The subject of experiment [12] is MGC-803. As to the kind of experiment: Induction of apoptosis in human MGC-803 cells assessed as downregulation of c-IAP2 at 20 to 60 nM incubated for 48 hrs by Western blot analysis. Format: functional, cell-based. Particulars: dose 20-60 nM. Put shortly: as §3
The test system of experiment [13] is SGC-7901. As to the kind of experiment: Induction of apoptosis in human SGC-7901 cells assessed as upregulation of FADD at 20 to 60 nM incubated for 48 hrs by Western blot analysis. It is filed as functional, cell-based. Particulars: dose 20-60 nM. Put shortly:
as §2

In experiment [14] the test system is SGC-7901. As to the kind of experiment: Induction of apoptosis in human SGC-7901 cells assessed as upregulation of Bak at 20 to 60 nM incubated for 48 hrs by Western blot analysis. Format: functional, cell-based. Particulars: dose 20-60 nM. The method, boiled down:
as §2

Experiment [15] has as its system SGC-7901. Nature of the experiment: Induction of apoptosis in human SGC-7901 cells assessed as upregulation of Bax at 20 to 60 nM incubated for 48 hrs by Western blot analysis. It is filed as functional, cell-based. Particulars: dose 20-60 nM. The method, boiled down:
as §2

Experiment [16] concerns SGC-7901. As to the kind of experiment: Induction of apoptosis in human SGC-7901 cells assessed as downregulation of XIAP at 20 to 60 nM incubated for 48 hrs by Western blot analysis. Particulars: dose 20-60 nM. Format: functional, cell-based. Put shortly: as §3
Experiment [17] has as its system SGC-7901. Nature of the experiment: Induction of apoptosis in human SGC-7901 cells assessed as increase in caspase-9 cleavage at 20 to 60 nM incubated for 48 hrs by Western blot analysis. Particulars: dose 20-60 nM. It is filed as functional, cell-based. Put shortly:
as §2

For experiment [18], the system named is MGC-803. Nature of the experiment: Induction of apoptosis in human MGC-803 cells assessed as early apoptotic cells at 20 nM incubated for 48 hrs by annexin V-FITC and PI staining based flow cytometry analysis (reference value: 2.9 %). It is filed as functional. In general terms: In flow cytometry, cells or beads pass a laser one at a time.
Experiment [19] deals with MGC-803. Nature of the experiment: Induction of apoptosis in human MGC-803 cells assessed as late apoptotic cells at 20 nM incubated for 48 hrs by annexin V-FITC and PI staining based flow cytometry analysis (reference value: 4.1 %). It is filed as functional.
Experiment [20] has as its system MGC-803. Nature of the experiment: Induction of apoptosis in human MGC-803 cells assessed as early apoptotic cells at 40 nM incubated for 48 hrs by annexin V-FITC and PI staining based flow cytometry analysis (reference value: 2.9 %). Format: functional.
For experiment [21], the system named is MGC-803. As to the kind of experiment: Induction of apoptosis in human MGC-803 cells assessed as late apoptotic cells at 60 nM incubated for 48 hrs by annexin V-FITC and PI staining based flow cytometry analysis (reference value: 4.1 %). It is filed as functional.
Experiment [22] deals with SGC-7901. Nature of the experiment: Induction of apoptosis in human SGC-7901 cells assessed as late apoptotic cells at 20 nM incubated for 48 hrs by annexin V-FITC and PI staining based flow cytometry analysis (reference value: 2.4 %). Format: functional.
Experiment [23] relates to SGC-7901. As to the kind of experiment: Induction of apoptosis in human SGC-7901 cells assessed as early apoptotic cells at 40 nM incubated for 48 hrs by annexin V-FITC and PI staining based flow cytometry analysis (reference value: 1.4 %). It is filed as functional.

The structures appear in SMILES notation. Activity calls are given as the source filed them. The rule behind the calls is not given here.

By IC50 is commonly meant the point on the concentration scale where inhibition reaches its midpoint. In general, inhibition refers to the drop in the measured response relative to a control, in per cent. As to `COc1ccc(CN(C(=O)CSc2nc3ccccc3s2)c2cc(OC)c(OC)c(OC)c2)cc1O`, the IC50 in the experiment with MGC-803 [1] amounted to 0.035 µM; in the experiment on PC-3, 2.11 µM; in experiment [3], 1.9 µM. Moreover, the inhibition at 0.06 µM in the experiment with MGC-803 [2] stood at 72%. In addition, the result with MGC-803 [4], with MGC-803 [5], in the experiment on MGC-803 [6], in the experiment with SGC-7901 [7], with SGC-7901 [8] and in the experiment on SGC-7901 [9] was Active. The result in the experiment with MGC-803 [10], with MGC-803 [11], with MGC-803 [12], in the experiment on SGC-7901 [13], in the experiment on SGC-7901 [14] and with SGC-7901 [15] was Active. Further, the result in the experiment with SGC-7901 [16] and in the experiment on SGC-7901 [17] was Active. For the same molecule, the Activity in the experiment with MGC-803 [18] was determined as 4.4%; with MGC-803 [19], 4.1%; in the experiment with MGC-803 [20], 10.2%; in the experiment with MGC-803 [21] it was 30.4%; in the experiment with SGC-7901 [22], 4.2%; in the experiment on SGC-7901 [23], 9.5%.
